From ChEMBL document CHEMBL1132488, “On the bioactive conformation of NAN-190 (1) and MP3022 (2), 5-HT(1A) receptor antagonists” (J Med Chem, 1999)

Legend:
[1] = system: Rattus norvegicus; assay: Effect on 8-OH-DPAT-Induced LLR(lower lip retraction) in rats at a dose of 4 mg/kg; format: functional
Procedure, shortened: (§1)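 Male Wistar rats, groups of 6. Compound given ip in 1% Tween 80 45 min before 8-OH-DPAT 1 mg/kg sc. Lower incisor visibility scored 0/0.5/1 at 15, 30 and 45 min after agonist, summed (max 3). Mean ± SEM; Newman–Keuls test; ED50 with range.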

[2] = system: Rattus norvegicus; assay: Induction of LLR(lower lip retraction) by the compound in rats at a dose of 8 mg/kg; format: functional
Procedure, shortened: (§2)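 Male Wistar rats, groups of 6, given compound alone ip as 1% Tween 80 suspension. Lower incisor visibility scored 0/0.5/1 at 15, 30 and 45 min after dosing, summed (max 3 per rat). Mean ± SEM versus vehicle, Newman–Keuls test; ED50 with range.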

[3] = system: Rattus norvegicus; assay: Induction of LLR(lower lip retraction) by the compound in rats at a dose of 16 mg/kg; format: functional; procedure, shortened: as §2
[4] = organism: Rattus norvegicus; assay: Effect on 8-OH-DAPT- induced behavioral syndrome(FT: forepaw treading) by the compound in reserpine pretreated rats at a dose of 2.; format: functional
[5] = organism: Rattus norvegicus; assay: Induction of behavioral syndrome(FT: forepaw treading) by the compound in reserpine pretreated rats at a dose of 2.; format: functional
[6] = organism: Rattus norvegicus; assay: Effective dose of the required to inhibit symptoms produced by 8-OH-DPAT; format: functional
Procedure, shortened: (§3)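 Reserpinized male Wistar rats (reserpine 1 mg/kg sc, 18 h before), groups of 6. Compound given ip in 1% Tween 80 60 min before 8-OH-DPAT 5 mg/kg sc. FBP/FT rated 0–3 at 3, 6, 9, 12 and 15 min after agonist, summed (max 15). Mean ± SEM; Newman–Keuls test; ED50 with range.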

[7] = organism: Rattus norvegicus; assay: Induction of behavioral syndrome(FBP: flat body posture) by the compound in reserpine pretreated rats at a dose of 2.; format: functional
Procedure, shortened: (§4)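 Male Wistar rats (260–300 g), groups of 6, given reserpine 1 mg/kg sc 18 h before test. Compounds given ip as 1% Tween 80 suspension. FBP and FT rated 0–3 in 45-s sessions every 3 min, starting 3 min after dosing. Score summed over 5 periods (max 15 per symptom). Mean ± SEM; Newman–Keuls test.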

[8] = system: Rattus norvegicus; assay: Effect on 8-OH-DPAT-Induced LLR(lower lip retraction) in rats at a dose of 16 mg/kg; format: functional; procedure, shortened: as §1
[9] = organism: Rattus norvegicus; assay: Dose inhibiting 8-OH-DPAT-induced behavioral syndrome(FBP: flat body posture) by the compound in reserpine pretreated rats.
[10] = organism: Rattus norvegicus; assay: Effect on 8-OH-DAPT- induced behavioral syndrome(FT: forepaw treading) by the compound in reserpine pretreated rats at a dose of 4.; format: functional; procedure, shortened: as §3
[11] = organism: Rattus norvegicus; assay: Effect on 8-OH-DAPT- induced behavioral syndrome(FBP: flat body posture) by the compound in reserpine pretreated rats at a dose of 4.; format: functional; procedure, shortened: as §3
[12] = system: Rattus norvegicus; assay: Induction of LLR(lower lip retraction) by the compound in rats at a dose of 4 mg/kg; format: functional; procedure, shortened: as §2
[13] = system: Rattus norvegicus; assay: Effect on 8-OH-DPAT-Induced LLR(lower lip retraction) in rats at a dose of 8 mg/kg; format: functional; procedure, shortened: as §1
[14] = organism: Rattus norvegicus; assay: Effect on 8-OH-DAPT- induced behavioral syndrome(FBP: flat body posture) by the compound in reserpine pretreated rats at a dose of 8.; format: functional; procedure, shortened: as §3
[15] = organism: Rattus norvegicus; assay: Induction of behavioral syndrome(FT: forepaw treading) by the compound in reserpine pretreated rats at a dose of 4.; format: functional
Procedure, shortened: (§5)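 Male Wistar rats (260–300 g) were given reserpine 1 mg/kg sc in saline 18 h before testing. Test compound was then given alone ip as a 1% Tween 80 suspension (2 mL/kg). FBP and FT were each scored 0–3 and summed (maximum 15). n=6 per group; mean ± SEM; Newman–Keuls test.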

[16] = target: T1, 5-hydroxytryptamine receptor 1A (Rattus norvegicus, UniProt P19327); assay: Ability to displace [3H]8-OH-DPAT from 5-hydroxytryptamine 1A receptor
T1 sequence (P19327 whole entry): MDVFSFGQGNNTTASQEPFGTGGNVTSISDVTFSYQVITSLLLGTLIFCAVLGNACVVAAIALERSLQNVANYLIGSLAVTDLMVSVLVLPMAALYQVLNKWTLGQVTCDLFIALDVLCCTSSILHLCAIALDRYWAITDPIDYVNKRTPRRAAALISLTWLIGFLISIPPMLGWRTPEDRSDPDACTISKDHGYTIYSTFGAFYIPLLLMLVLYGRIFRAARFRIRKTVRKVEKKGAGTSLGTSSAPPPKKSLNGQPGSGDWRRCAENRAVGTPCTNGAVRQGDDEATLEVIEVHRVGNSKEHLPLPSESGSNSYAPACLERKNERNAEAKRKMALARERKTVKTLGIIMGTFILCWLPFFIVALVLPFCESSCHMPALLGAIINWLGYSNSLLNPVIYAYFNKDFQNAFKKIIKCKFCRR
Procedure, shortened: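 Rat hippocampal membranes, [3H]8-OH-DPAT radioligand. Ki from at least three competition experiments, each with 10–14 drug concentrations run in triplicate. Ki calculated with the Cheng–Prusoff equation.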

[17] = organism: Rattus norvegicus; assay: Induction of behavioral syndrome(FBP: flat body posture) by the compound in reserpine pretreated rats at a dose of 8.; format: functional; procedure, shortened: as §5
[18] = organism: Rattus norvegicus; assay: Induction of behavioral syndrome(FT: forepaw treading) by the compound in reserpine pretreated rats at a dose of 8.; format: functional; procedure, shortened: as §5
[19] = organism: Rattus norvegicus; assay: Effect on 8-OH-DAPT- induced behavioral syndrome(FBP: flat body posture) by the compound in reserpine pretreated rats at a dose of 2.; format: functional
[20] = organism: Rattus norvegicus; assay: Induction of behavioral syndrome(FBP: flat body posture) by the compound in reserpine pretreated rats at a dose of 4.; format: functional; procedure, shortened: as §5
[21] = organism: Rattus norvegicus; assay: Dose Inducing behavioral syndrome(FT: forepaw treading) by the compound in reserpine pretreated rats.; format: functional; procedure, shortened: as §4
[22] = organism: Rattus norvegicus; assay: Effect on 8-OH-DAPT- induced behavioral syndrome(FT: forepaw treading) by the compound in reserpine pretreated rats at a dose of 8.; format: functional; procedure, shortened: as §3
[23] = system: Rattus norvegicus; assay: Induction of LLR(lower lip retraction) by the compound in rats at a dose of 4 mg/kg; LLR score; format: functional; procedure, shortened: as §2
[24] = organism: Rattus norvegicus; assay: Effect on 8-OH-DAPT- induced behavioral syndrome(FBP: flat body posture) by the compound in reserpine pretreated rats at a dose of 8; FBP mean score; format: functional; procedure, shortened: as §3
[25] = organism: Rattus norvegicus; assay: Effect on 8-OH-DAPT- induced behavioral syndrome(FBP: flat body posture) by the compound in reserpine pretreated rats at a dose of 4; FBP mean score; format: functional; procedure, shortened: as §3
[26] = organism: Rattus norvegicus; assay: Dose Inducing behavioral syndrome(FBP: flat body posture) by the compound in reserpine pretreated rats; format: functional; procedure, shortened: as §4
[27] = organism: Rattus norvegicus; assay: Effect on 8-OH-DAPT- induced behavioral syndrome(FT: forepaw treading) by the compound in reserpine pretreated rats at a dose of 16; FT mean score; format: functional; procedure, shortened: as §3
[28] = system: Rattus norvegicus; assay: Induction of LLR(lower lip retraction) by the compound in rats at a dose of 8 mg/kg; LLR score; format: functional; procedure, shortened: as §2
[29] = organism: Rattus norvegicus; assay: Effect on 8-OH-DAPT- induced behavioral syndrome(FBP: flat body posture) by the compound in reserpine pretreated rats at a dose of 16; FBP mean score; format: functional; procedure, shortened: as §3
[30] = organism: Rattus norvegicus; assay: Induction of behavioral syndrome(FBP: flat body posture) by the compound in reserpine pretreated rats at a dose of 16; FBP mean score; format: functional; procedure, shortened: as §4
[31] = organism: Rattus norvegicus; assay: Induction of behavioral syndrome(FT: forepaw treading) by the compound in reserpine pretreated rats at a dose of 4; FT mean score; format: functional; procedure, shortened: as §5
[32] = system: Rattus norvegicus; assay: Effect on 8-OH-DPAT-Induced LLR(lower lip retraction) in rats at a dose of 8 mg/kg; LLR score; format: functional; procedure, shortened: as §1
[33] = organism: Rattus norvegicus; assay: Induction of behavioral syndrome(FBP: flat body posture) by the compound in reserpine pretreated rats at a dose of 8; FBP mean score; format: functional; procedure, shortened: as §5
[34] = system: Rattus norvegicus; assay: Induction of LLR(lower lip retraction) by the compound in rats at a dose of 16 mg/kg; LLR score; format: functional; procedure, shortened: as §2
[35] = system: Rattus norvegicus; assay: Effect on 8-OH-DPAT-Induced LLR(lower lip retraction) in rats at a dose of 16 mg/kg; LLR score; format: functional; procedure, shortened: as §1
[36] = organism: Rattus norvegicus; assay: Induction of behavioral syndrome(FT: forepaw treading) by the compound in reserpine pretreated rats at a dose of 16; FT mean score; format: functional; procedure, shortened: as §5
[37] = organism: Rattus norvegicus; assay: Induction of behavioral syndrome(FT: forepaw treading) by the compound in reserpine pretreated rats at a dose of 8; FT mean score; format: functional; procedure, shortened: as §5
[38] = organism: Rattus norvegicus; assay: Effect on 8-OH-DAPT- induced behavioral syndrome(FT: forepaw treading) by the compound in reserpine pretreated rats at a dose of 8; FT mean score; format: functional; procedure, shortened: as §3
[39] = organism: Rattus norvegicus; assay: Effect on 8-OH-DAPT- induced behavioral syndrome(FT: forepaw treading) by the compound in reserpine pretreated rats at a dose of 4; FT mean score; format: functional; procedure, shortened: as §3
[40] = system: Rattus norvegicus; assay: Effect on 8-OH-DPAT-Induced LLR(lower lip retraction) in rats at a dose of 4 mg/kg; LLR score; format: functional; procedure, shortened: as §1
[41] = organism: Rattus norvegicus; assay: Induction of behavioral syndrome(FBP: flat body posture) by the compound in reserpine pretreated rats at a dose of 4; FBP mean score; format: functional; procedure, shortened: as §5

COc1ccccc1N1CCN(CCCCN2C(=O)[C@H]3CCCC[C@H]3C2=O)CC1
LLR score [1]: 1.7 | LLR score [2]: 0.5 | LLR score [3]: 0.8 | FT mean score [4]: 3.8 | FT mean score [5]: 0.2 | ED50 [6]: 7.5 mg/kg | FBP mean score [7]: 0.1 | LLR score [8]: 0.7 | ED50 [9]: 3.2 mg/kg | FT mean score [10]: 3.5 | FBP mean score [11]: 6.7 | LLR score [12]: 0.5 | LLR score [13]: 1.3 | FBP mean score [14]: 5.5 | FT mean score [15]: 0.2 | Ki [16]: 4 nM | FBP mean score [17]: 0.2 | FT mean score [18]: 0.2 | FBP mean score [19]: 8.3 | FBP mean score [20]: 0.2 | ED50 [21]: 2.6 mg/kg | FT mean score [22]: 0.5

O=C1[C@H]2CCCC[C@H]2C(=O)N1C1CCC(N2CCc3ccccc3C2)CC1 (some centres undefined)
Ki [16]: 1600 nM

COc1ccccc1N1CCN(CCCn2nnc3ccccc32)CC1
LLR score [23]: 0 | FBP mean score [24]: 8 | FBP mean score [25]: 11.5 | ED50 [26]: 10.5 mg/kg | FT mean score [27]: 2.6 | ED50 [6]: 6.5 mg/kg | LLR score [28]: 0.1 | FBP mean score [29]: 6.1 | FBP mean score [30]: 0.1 | FT mean score [31]: 0.2 | LLR score [32]: 0.7 | FBP mean score [33]: 0.2 | LLR score [34]: 0.6 | LLR score [35]: 0.9 | FT mean score [36]: 0.1 | FT mean score [37]: 0.2 | FT mean score [38]: 3.7 | ED50 [21]: 5.2 mg/kg | FT mean score [39]: 5.8 | LLR score [40]: 1.1 | FBP mean score [41]: 0.2
